Compound activity as filed in PubChem.
M1 PAM parental – M1 PAM counterscreen hit in parental CHO-K1 cells | ATP EC20, Fluo-8 calcium fluorescence; 0% at ATP EC20, 100% at ATP max | activation, % at 3 µM | 360,000 compounds, 0.02% hits | AID 602247;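 active = activation above the run cutoff, the mean activation of all test compounds plus 3 SD, cut at about 40% in these data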;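 note: peak over basal fluorescence ratio in a 140 s read after ATP addition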
CHO-K1 Ca antag – M1 antagonist counterscreen hit in parental CHO-K1 cells. AID 602250. inhibition, % at 3 µM. ATP-induced calcium, Fluo-8 fluorescence. 360,000 compounds, 0.6% hits;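 active = inhibition above a per-plate cutoff, the plate's mean sample inhibition plus 3 SD, cut at about 24% in these data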;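 note: 0% = DMSO plus EC80 ATP and 100% = DMSO alone without ATP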
M1 ag parental – nonselective activator or artifact in parental CHO-K1 cells | Fluo-8 calcium fluorescence; scaled to maximal ATP response, vehicle zero | activation, % at 3 µM | 360,000 compounds, 0.48% hits | AID 602248; in the data active = activation above about 15%;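 note: untransfected CHO-K1 host cells lacking M1 receptor as counterscreen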
CHO parental Ca – counter-screen: ATP calcium response change in parental CHO cells; 330,000 compounds, 0.63% hits; parental CHO-K1, ATP-induced calcium, Fluo-8 fluorescence; inhibition, % at 5.6 µM;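 active = inhibition above that plate's mean sample inhibition plus 3 SD, cut at about 26% in these data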;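 note: 0% = ATP-challenged DMSO wells and 100% = DMSO wells without ATP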
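Assay system – parental CHO cells · Reagent – ATP stimulus · Detection – intracellular calcium via Fluo-8 no-wash fluorescent dye · Evaluation – percent inhibition of ATP-evoked calcium rise, normalized to controls · Controls – ATP wells versus no-ATP DMSO wells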
OX1R antag-1 – human HCRTR1 antagonism; 330,000 compounds, 0.43% hits; inhibition, % at 5 µM; CHO/OX1R cells, Fluo-8 calcium fluorescence, orexin A;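 active = inhibition above its plate's threshold, mean inhibition of all tested compounds on the plate plus 3 SD, cut at about 37% in these data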;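 note: 0% = orexin A challenge wells and 100% = SB-334867-A antagonist wells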
Target sequence (O43613 whole entry, looked up): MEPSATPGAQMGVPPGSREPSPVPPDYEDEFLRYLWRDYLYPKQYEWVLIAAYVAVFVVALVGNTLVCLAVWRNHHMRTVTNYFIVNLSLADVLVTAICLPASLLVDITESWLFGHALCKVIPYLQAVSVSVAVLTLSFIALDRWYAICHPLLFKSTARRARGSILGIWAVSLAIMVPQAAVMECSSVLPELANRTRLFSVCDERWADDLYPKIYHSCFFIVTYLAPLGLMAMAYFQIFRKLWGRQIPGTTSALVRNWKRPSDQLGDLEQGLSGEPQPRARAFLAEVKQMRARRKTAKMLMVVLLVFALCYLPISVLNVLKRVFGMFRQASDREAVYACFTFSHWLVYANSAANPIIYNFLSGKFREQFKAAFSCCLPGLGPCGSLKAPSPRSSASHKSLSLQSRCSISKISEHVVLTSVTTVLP
OX1R antag-2 – antagonists of human orexin 1 receptor (OX1R) | O43613 | AID 485270 | inhibition, % at 6.6 µM | 330,000 compounds, 1.8% hits | OX1R-expressing cells, FRET antagonist read-out; in the data active = inhibition mostly above about 38%, no sharp cut-off; inactive = mostly below about 40%;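 note: 0% = agonist challenge alone and 100% = reference antagonist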
Active calls of the source: *; . = no result given. Hits are enriched below; roughly 2.9% of the tested compounds scored in any of these assays.

SMILES	M1 PAM parental	CHO-K1 Ca antag	M1 ag parental	CHO parental Ca	OX1R antag-1	OX1R antag-2
CN(C)c1ccc(/C=C/[N+](=O)[O-])cc1	-4	12	14	6	14	58*
CC(C)OCCCNC(=O)c1c(N)n(Cc2cccs2)c2nc3ccccc3nc12	-5	25*	0	-29	-32	8
Cc1ccc2c(c1)CC1(CN2C)C(=O)NC(=O)N(CCC2=CCCCC2)C1=O (centres undefined)	5	-17	1	-15	-28	18
CC(=O)c1cccc(NC(=O)N2C[C@H]3C[C@@H](C2)c2cccc(=O)n2C3)c1	-18	29*	0	-16	-26	13
CN1CCN(c2c(F)cc([N+](=O)[O-])c(N)c2Br)CC1	-5	-3	1	-10	-5	52*
CCN(CC)S(=O)(=O)c1ccc(C)c(NCC(=O)Nc2ccc(C#N)c(Cl)c2)c1	3	8	11	56*	33	17
CN1CC[C@@]2(C)c3cc(O)ccc3N(C)C2O1 (some centres undefined)	11	-16	0	-2	3	60*
CN(C)S(=O)(=O)c1cc(NC(=O)COC(=O)Cc2ccccc2)ccc1Cl	-6	3	3	-13	-10	14
O=C(c1cc(=O)[nH]c2ccc(Br)cc12)N1CCC2(CC1)OCCO2	-6	26*	0	-6	-11	1
C[C@]12CCC3C(CC[C@H]4C[C@@H](O)CC[C@]34C)C1[C@H]1CN=N[C@H]1[C@@H]2O (some centres undefined)	-16	7	4	-14	4	7
Cc1ccc(C(=O)N[C@@H](C)CN2C3=NC[C@H](Cc4ccccc4)N3C[C@H]2Cc2ccc(O)cc2)cc1Br	.	.	.	42*	47*	16
CCC(=O)c1c(O)n(C2CCCCCC2)c(=O)[nH]c1=O	-6	28*	0	-10	-15	25
CC1CCCCC12C(=O)NC(=O)NC2=O (centres undefined)	4	-7	1	.	.	.
CN1CCc2nc3sc(C(=O)NC(C)(C)C)c(N)c3cc2C1	-4	5	0	-3	-28	42
Cc1ccc2c(c1)C1CN(C)CCC1N2C(=O)CCCN1C(=O)c2cccc3cccc(c23)C1=O (centres undefined)	-4	-4	-1	-20	-32	42
CC(=O)N1CCN(CC(=O)Nc2ccc(C#N)c(Cl)c2)CC1	-10	3	1	-6	-11	16
CCCCn1c(=O)c(C(=O)Nc2ccccc2S(N)(=O)=O)c(O)c2ccccc21	16	-44	0	-21	-11	35*
CCCNC(=O)N1[C@H]2CC[C@@H]1C(C(=O)OC)=C(c1ccc(OC)c(OC)c1)C2	-8	-2	0	-10	-21	6
CCC(C)(C)n1nnnc1C(c1cccs1)N1CC=C(c2ccc(F)cc2)CC1 (centres undefined)	12	4	1	46*	-2	20
C[N+]12CCC(CC1)C(C(O)(c1ccccc1)c1cccs1)C2 (centres undefined)	25	-13	2	-9	4	5
COc1cc2c(cc1OC)CN(c1ccc([N+](=O)[O-])c(C(F)(F)F)c1)CC2	17	5	6	30	-7	48*
O=C1Nc2ccc(Br)cc2C(c2ccc(Cl)cc2)=NC1O (centres undefined)	9	13	23*	.	.	.
CN(Cc1cccc(-c2ccncc2)c1)C(=O)Oc1ccccc1Cc1ccccc1	-8	24*	12	.	.	.
CCOC(=O)c1ccc(NC(=O)N2C[C@@H]3C[C@@H](C2)c2cccc(=O)n2C3)cc1	-18	25*	0	-13	-3	13
CCOC(=O)[C@]12Cc3cc(Cl)ccc3[C@H]1N(C1CCCCC1)C(=O)c1cc(OC)ccc12	2	33*	4	.	.	.
SMILES	M1 PAM parental	CHO-K1 Ca antag	M1 ag parental	CHO parental Ca	OX1R antag-1	OX1R antag-2
CC(=NCCO)c1c(O)n(C2CCCCC2)c(=O)[nH]c1=O	16	-13	0	-16	-11	9
N#Cc1c(/N=C/c2c(O)n(Cc3ccco3)c(=O)[nH]c2=O)sc2c1CCCC2	1	-1	1	-8	-17	3
O=C(Cc1ccccc1)Oc1cccc(-n2cnnn2)c1	12	-16	1	-8	-21	25
COc1cc(C=C2C(=O)NC(=O)NC2=O)ccc1OS(=O)(=O)c1ccccc1[N+](=O)[O-]	27	-13	4	15	10	29
O=C(O)c1cccc2nc3ccccc3nc12	6	1	0	-9	-3	48*
O=C(O)c1cccc(NC(=O)N2C[C@H]3C[C@@H](C2)c2cccc(=O)n2C3)c1	20	-2	0	-11	-9	4
O=C1NC(=O)N(c2ccc(Cl)cc2)C(=O)/C1=C\c1ccc(Sc2nc3ccccc3[nH]2)o1	-16	29*	8	19	4	17
N#CC12c3ccccc3C(=O)N1Cc1cnnn1-c1ccccc12 (centres undefined)	-8	19	0	.	.	.
Fc1ccc(C2=CCN(C(c3cccs3)c3nnnn3CCc3ccccc3)CC2)cc1 (centres undefined)	13	4	0	-15	-13	18
CCOC(=O)c1ccc(NC(=O)N2CC3CC(C2)c2cccc(=O)n2C3)cc1 (centres undefined)	-7	11	0	-4	-9	6
Cc1ccc(Cn2nc(C(=O)Nc3ccc(Br)cc3)cc2C)cc1	12	13	8	50*	-3	33
CN1/C(=C\C=C2C(=O)NC(=O)NC2=O)C(C)(C)c2ccccc21	-2	8	25*	41*	35	112*
CNc1cc(Cl)c2nonc2c1[N+](=O)[O-]	-17	38*	-1	.	.	.
O=c1[nH]c(O)c(N=Nc2ccc(SC(F)F)cc2)c(=O)[nH]1	15	-8	9	-1	4	42*
O=C(c1cc2cc(Cl)ccc2[nH]1)N1CCC2(CC1)OCCO2	2	-7	1	-11	-13	11
C#CCN1C(=O)C2(C(C#N)=C(N)OC(C)=C2C(=O)OCc2ccccc2)c2ccccc21 (centres undefined)	12	1	1	-12	-32	12
CCCC[C@@H](C)C[C@@H](C)C(=O)N(C)[C@@H](CC(C)C)C(=O)N[C@H](C(=O)N(C)[C@H](C(=O)N1C[C@@H](O)C[C@H]1C(=O)N1C(=O)C=C[C@@H]1C)C(C)C)C(C)OC(C)=O (some centres undefined)	21	-18	0	-24	-22	52*
CN1CC[C@@]2(C)c3cc(O)ccc3N(C)[C@@H]12	19	-9	1	.	.	.
Cn1c(O)c(/C=C2/C=CC=N2)c(=O)[nH]c1=O	20	-11	0	-14	4	50*
